# Shown are actives, neighbours in structure and some others; about 1.7% of the full set was active somewhere.
# HNF4A DNA FP: change in binding of human HNF4A to DNA, primary screen, biochemical, fluorescence polarization, FITC-DNA; 0.3% of 360,000 active; AID 1224865, 2016; activity change, % at 10 µM; 1 h; Hepatocyte nuclear factor 4-alpha (Homo sapiens), P41235; in the data active = activity change above about 30%, passing the limit was not always enough
# IDE inh: human IDE inhibitors in live cells, primary screen, fluorescence polarization, HEK cells, FAbetaB substrate; Insulin-degrading enzyme (Homo sapiens), P14735; FAbetaB cleavage; inhibition, % at 5.59 µM; 0.41% of 320,000 active;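 active = percent inhibition above the average of all tested compounds plus 3 SD, set per screening campaign, cut at about 16% in these data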;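 note: IDE supplied by intact live HEK cells; FP after avidin binding of uncleaved biotin substrate so inhibition keeps polarization high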
# TPT1 inh: Candida albicans TPT1 enzyme inhibitors, primary screen, biochemical, fluorescence polarization. recombinant caTPT1, FP RNA substrate dephosphorylation. inhibition, % at 5 µM. 0.81% of 300,000 active;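 active = inhibition above the mean of all tested compounds plus 3 SD, set per screening campaign, cut at about 24% in these data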
# IDE cell activ: human IDE activators in live cells, primary screen, fluorescence polarization, HEK cells, FAbeta-B substrate | activation, % at 5.96 µM | Insulin-degrading enzyme (Homo sapiens), P14735 | FAbeta-B cleavage; 0% vehicle, 100% cell-free pure enzyme wells | 0.073% of 340,000 active;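 active = activation above the mean of all tested compounds plus 3 SD, set per screening campaign, cut at about 17% in these data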
# Tb MetRS inh: T. brucei MetRS inhibitors, primary screen, biochemical, luminescence; inhibition, % at 11.9 µM; purified T. brucei MetRS, ATP depletion, Kinase-Glo luminescence; methionyl-tRNA synthetase (Trypanosoma brucei brucei); AID 624268, 2012; 0.4% of 360,000 active;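 active = inhibition above a per-plate cutoff of the control wells' mean inhibition plus 3 SD, cut at about 5.5% in these data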
#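 Material: T. brucei methionyl-tRNA synthetase, purified; reagent: substrates ATP, L-methionine and bulk Escherichia coli tRNA; dosing: 11.9 µM single point; timing: 15 min plus 2 h at 25 °C; detection: luminescence of leftover ATP; evaluation: % inhibition; control set: DMSO-only wells as low control; replicates: singlicate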
# CSN deneddyl inh: inhibitors of CSN-mediated cullin deneddylation, primary screen, biochemical, fluorescence polarization, uHTS; 0.38% of 360,000 active; Purified CSN, SCF-Nedd8-OG deneddylation; inhibition, % at 12.5 µM; COP9 signalosome complex subunit 5 (Homo sapiens), Q92905;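 active = pattern-corrected inhibition above about 35%, with an unprinted fluorescence ratio check between 0.5 and 1.5, limit read from the data, passing the limit was not always enough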
# Target sequence (Q92905 whole entry, looked up, one chain of several): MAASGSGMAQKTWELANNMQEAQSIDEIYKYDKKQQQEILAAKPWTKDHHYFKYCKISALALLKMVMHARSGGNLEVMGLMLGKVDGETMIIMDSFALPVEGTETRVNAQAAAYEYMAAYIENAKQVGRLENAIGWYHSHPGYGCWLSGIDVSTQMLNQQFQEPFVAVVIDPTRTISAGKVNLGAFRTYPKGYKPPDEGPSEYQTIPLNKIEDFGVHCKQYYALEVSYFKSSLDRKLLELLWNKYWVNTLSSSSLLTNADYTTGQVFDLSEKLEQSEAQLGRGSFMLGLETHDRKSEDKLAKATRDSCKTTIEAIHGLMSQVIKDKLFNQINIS
#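 Test system: Human Csn5 produced in HEK293T cells | Compound: 12.5 µM single point | Times: 90 min, room temperature | Signal: Fluorescence polarization readout | Read-out basis: % inhibition of substrate cleavage by Csn5 | Controls: no-enzyme wells high, enzyme-with-substrate wells low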
# caTPT1 confirm: Candida albicans TPT1 inhibitors, confirmation, biochemical, fluorescence polarization, triplicate; shares compounds with TPT1 inh; recombinant caTPT1, RNase T1 coupled; inhibition, % at 5 µM; 74% of 2,400 active; AID 2149, 2009;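 active = inhibition above the primary screen limit, the mean inhibition of all tested compounds plus 3 SD, cut at about 25% in these data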
# RNase T1 counter: RNase T1 inhibitors, counter-screen for TPT1 inhibitor project, biochemical, fluorescence polarization. RNase T1 cleavage, 1536-well. inhibition, % at 5 µM. shares compounds with TPT1 inh. 83% of 2,400 active;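 active = inhibition above the solvent-only control well mean plus 3 SD, limit set per screening run, cut at about 23% in these data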;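 note: inhibitors block cleavage so intact labeled substrate keeps polarization high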
# Target sequence (P00651 whole entry, looked up): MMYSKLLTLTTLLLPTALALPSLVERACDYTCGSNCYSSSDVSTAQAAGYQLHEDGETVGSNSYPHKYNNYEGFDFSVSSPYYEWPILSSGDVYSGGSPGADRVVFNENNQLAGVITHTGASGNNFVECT
# Numbers stand for hits; . = inactive; / = not tested or not shown.
SMILES,HNF4A DNA FP,IDE inh,TPT1 inh,IDE cell activ,Tb MetRS inh,CSN deneddyl inh,caTPT1 confirm,RNase T1 counter
CCNc1ccccc(C(=O)/C=C/c2ccc3c(c2)OCO3)c1=O,.,.,26,.,.,.,.,.
N#C/C(=C\c1ccc([N+](=O)[O-])o1)C(=O)Nc1ccc(F)cc1,.,.,39,.,.,.,42,55
O=C(Nc1ccccc1F)C(=Cc1sc(N2CCOCC2)nc1-c1ccccc1)C(=O)Nc1ccccc1F,.,.,48.3,.,.,.,.,.
CC(=O)/C(N=Nc1cc(C)ccc1O)=C(\C)O,.,.,44.5,.,.,.,29.4,47.8
Cn1c(SCC(=O)Nc2ccc3c(c2)OCO3)nnc1C(F)(F)F,.,.,/,.,.,.,/,/
COc1ccc(OC)c(NC(=O)CSc2ccc(-c3cccnc3)nn2)c1,.,.,.,.,.,.,/,/
Nc1c(C(=O)Nc2ccccc2)sc2nc(-c3ccco3)ccc12,.,.,.,.,.,.,/,/
Oc1ccccc1N=Nc1nc(-c2ccccc2)c(-c2ccccc2)[nH]1,.,.,46,.,.,.,58,69
Cc1csc(Nc2ccc(C(=O)O)cc2)n1,.,.,.,.,.,.,/,/
CCCCN(C)C(=S)Nc1ccsc1C(=O)OC,.,.,.,.,.,.,/,/
CCOC(=O)c1sc(NCc2ccco2)c(-c2nc3ccccc3s2)c1N,.,.,26,.,.,.,28,39
CN1CCN(/N=C/c2ccc(-c3ccc([N+](=O)[O-])cc3Cl)o2)CC1,.,.,30,.,.,.,35,49
COc1ccc2cc(C(=O)N/N=C/c3sc4ccccc4c3O)ccc2c1,.,.,136.0,.,.,.,135.1,125.9
CCC(C)[C@@H]1NC(=O)N(CCCN2CCCC2=O)C1=O (stereo not given in full),.,.,.,.,.,.,/,/
C1CCCCCC(NCCN2CCNCC2)CCCCC1,.,.,.,.,.,.,/,/
O=C(N/N=C/c1c(O)n(Cc2ccccc2)c(=O)c2ccccc12)c1cccnc1,42,.,106,.,.,.,117,120
CC(C)(C)NC(=O)N1CCCC(C(=O)c2cccc(Cl)c2)C1 (stereo not given),.,.,.,.,.,.,/,/
Cc1ccc(C(=O)N2CCN(c3nc4ccccc4n3C)CC2)cc1,.,.,.,.,.,.,/,/
COc1ccc(C(=O)c2sc3nc(-c4ccc(OC)cc4)ccc3c2N)cc1,.,.,54,.,.,.,83,91
COc1ccc(CCNC(=O)c2ccc3ccccc3n2)cc1,.,.,.,.,.,.,/,/
CCC1=[N+](CC(=O)c2ccc(C)cc2)CCn2cccc21,.,.,61,.,.,.,.,.
Cc1c(N=C/C=C2/N(C)c3ccccc3C2(C)C)c(=O)n(-c2ccccc2)n1C,.,.,42,.,.,.,37,48
CN1CCc2c(sc3nc(NN)n(Cc4ccccc4)c(=O)c23)C1,.,.,38,.,.,.,46,54
O=C(/C=C/c1ccco1)N1CCC(Cc2ccccc2)CC1,.,.,130.8,.,.,.,.,.
